According to the EternaBench riboswitch data:

System: MS2 coat protein
Assay: apparent Kd, MS2 coat protein; higher = weaker binding; RNA-MaP array; FMN 200 µM where present
In short: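 Stalled E. coli RNA polymerase produced the designs on Illumina sequencing-chip clusters. SNAP-549-labelled MS2 coat protein was added from 0.7 or 1.5 nM, doubling to 3 µM, without and then with constant ligand, in 100 mM Tris-HCl pH 7.5, 80 mM KCl, 4 mM MgCl2, BSA, DTT, yeast tRNA and Tween-20. The apparent Kd is the median of filtered per-cluster fits of green signal normalised to red-channel RNA signal and control-cluster median Fmax.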

[1] = designed as: ON switch for flavin mononucleotide, no ligand
[2] = ligand present: flavin mononucleotide, designed as: ON switch for flavin mononucleotide
[3] = designed as: OFF switch for flavin mononucleotide, no ligand
[4] = ligand present: flavin mononucleotide, designed as: OFF switch for flavin mononucleotide

| Sequence | apparent Kd [1] | apparent Kd [2] | apparent Kd [3] | apparent Kd [4] |
| --- | --- | --- | --- | --- |
| UAUAUUAUUAUAGGAUAUGGAUAUGAUGCAUAUCCAGAAGGGUGAUUAUAAUAUUUUCUGUACAUGAGGAUCACCCAUGUUUAG | 134 nM | 32.5 nM | – | – |
| UAUAUUUUUAUAGGAUAUGGAUAUGAUGCAUAUCCAGAAGGGUGAAUAUAAUAUUUUCUGUACAUGAGGAUCACCCAUGUUUAU | 235 nM | 72.2 nM | – | – |
| UAUGGUUAAGUCAGGAUAUGCUCAUAGAGGUCUGUGCAGAAGGGACAUGAGGAUCACCCAUGUAUGGUAGUGUU | – | – | 194 nM | 240 nM |
| UAUGUAUUCGUAGGAUAUCCGUUGAAACCGUGUGGAGAAGGACGAACAUGAGGAUCACCCAUGUAUCAUGGUGUAGACAAUUUU | – | – | 75.3 nM | 288 nM |
| UAUGUGUCAGGAUAUUAGUAGUAAAUAAAUAAAAUUAUUACUGAGAAGGGACAUGAGGAUCACCCAUGUGCCUC | – | – | 32.8 nM | 354 nM |
| UAUUACAGAUAAGGAUAUCGACAUGAGGAUCACCCAUGUAUUUGGGAAUGUUUACUGAAUUCUUACGAGAAGGUAUACGUACUU | – | – | 154 nM | 118 nM |
| UAUUAGUAAGGAUAUCCUUGCAUGGACGAAAGUCCAUGCAAGGAGAAGGUACAUGAGGAUCACCCAUGUUCAUU | – | – | 17.2 nM | 17.9 nM |
| UAUUAGUAAGGAUAUGAGACGUAGGACGCAAGUCCUACGUCUCAGAAGGUACAUGAGGAUCACCCAUGUUUAUU | – | – | 18.1 nM | 24.4 nM |
| UAUUAGUGAGGAUAUGGUAAAGAUAAGAUGAUGAAAGAACUCCAGAAGGCACAUGAGGAUCACCCAUGUAGUAG | – | – | 21.8 nM | 24.6 nM |
| UAUUAUAGCAGUGUAUUAAGAUCACAUGAGGAUCACCCAUGUAGAAGGUAUAAGCAAUAUGCUAAUAAGGAUAUACAACACUGC | – | – | 8.13 nM | 27.5 nM |
| UAUUUACAUGAGGAUCACCCAUGUCAGGAUAUGUUUCUAUCGUCGAAAGAUGAUAUUUGCAGAAGGGACAAUAU | – | – | 36.1 nM | 72.5 nM |
| UAUUUACAUGAGGAUCACCCAUGUUAGGAUAUGUUUCUAUCGUCGAAAGAUGAUAUUUGCAGAAGGGACAUUAU | – | – | 20.5 nM | 23.3 nM |
| UAUUUGUGAGGAUAUGAGUCGUAGAACAAUAGUACUACGUCUCAGAAGGUACAUGAGGAUCACCCAUGUUCCUC | – | – | 19 nM | 28 nM |
| UCAAAGCUAGGAUAUACAUGAGGAUCACCCAUGUUAUCACCCAUCGGGUCUUGCUUUUGUAGAAGGAGCAAUAA | – | – | 28.2 nM | 59.8 nM |
| UCACGGUAUGUAGGAUAUGCAUAGCAUUGCUAUGCAGAAGGACAUGAGGAUCACCCAUGUAUGUAUUCCAUACUAAUCCCGUGU | – | – | 6.15 nM | 6.09 nM |
| UCAGGCUUCGAGAAGGACAUGAGGAUCACCCAUGUUAGUUUGAAGCAGCCGUGAGGCUGCAUCAUGUAGGAUAUCGGAGUCUGC | – | – | 6.47 nM | 11.7 nM |
| UCAUAAAUUCGAGGAUAUCGGUGAUAAAGAAGACGAGAAGGCGAUUAGAGAGAGAUGGUUAUAGACAUGAGGAUCACCCAUGUU | 33.9 nM | 24.1 nM | – | – |
| UCAUACAUGACAUGACAUGAGGAUCACCCAUGUCCAUGUUACAAGGAUAUGUACAUGAAACAUGUACAGAAGGUGUAUUGGACU | – | – | 15.4 nM | 29.4 nM |
| UCAUGCAUAGCGAUAUGAUCGAGAGAUCAUGUCGCUAAAUUUAGAAGGACAUGAGGAUCACCCAUGUAGGAUAUGGGAGCAUGC | 419 nM | 59.3 nM | – | – |

| Sequence | apparent Kd [1] | apparent Kd [2] | apparent Kd [3] | apparent Kd [4] |
| --- | --- | --- | --- | --- |
| UCAUGGUAGCAGGAUAUGCUUGUAAUUUUUUUUGCAGAAGGGCUUACAUGAGGAUCACCCAUGUGUUAGGUCUA | – | – | 32.8 nM | 46.7 nM |
| UCAUGUUAGCAGGAUAUGCUAUUUAUUUUUUAUGCAGAAGGGCUUACAUGAGGAUCACCCAUGUGUUAGGUUUU | – | – | 41.8 nM | 21.1 nM |
| UCAUUUACCACAGGAUAUAUUCAUAUACAGUUGUUUGGCUCUUACAUAUUAAUAGAAGGGUGCAACAUGAGGAUCACCCAUGUA | 274 nM | 191 nM | – | – |
| UCCACUGCUGAGAAGGGAUACGUCUGGUUCGCAUCAGGAUAUCGAUACAGUGCAGCAUGAGGACAUGAGGAUCACCCAUGUGUC | 21.6 nM | 19.3 nM | – | – |
| UCCGCCAAAGGAUAUACUGGGCGUUAAAAUCCUCUUAAAAGACAUGAGGAUCACCCAUGUAGAAGGUUGAGGAA | – | – | 209 nM | 575 nM |
| UCCGUACUAGGAUAUACAGCAAAAUCAAACAAAUUCCUCAAACAUGAGGAUCACCCAUGUAGAAGGAGUACCAA | – | – | 17.4 nM | 14.7 nM |
| UCCUAACCGUAGAAGGGUGACAUGAGGAUCACCCAUGUGCAGCAGCCGUGAACGGCCAUGCUGCCACAGGAUAUACGGAGGAGU | 26.1 nM | 55 nM | – | – |
| UCCUGGCAAGGAUAUACAUGAGGAUCACCCAUGUGGAGUCGAUGCUGAAUUCUAUUGUGUAGAAGGUGCCUUUC | – | – | 49.1 nM | 62.3 nM |
| UCCUGGCGAGGAUAUACAAAGUUUUUCACGUUUUGUUACGAACAUGAGGAUCACCCAUGUAGAAGGUGCUACUG | – | – | 116 nM | 103 nM |
| UCCUUACAUGAGGAUCACCCAUGUCAGGAUAUCUCCACACUGCGCUUGCGCAGUGUAUAGAGAAGGGACGGGCU | – | – | 34.2 nM | 26.2 nM |
| UCCUUAUCGGUCAGGAUAUACACCCGUUUCUCCUUGUAGAAGGGACAUGAGGAUCACCCAUGUACAGUACAUCU | – | – | 20.4 nM | 19.1 nM |
| UCCUUGUCCUGAGGAUAUCCGCGGUUCCCAAAAGGAGAAGGCAGGACAUGAGGAUCACCCAUGUACCCAGAGAACGUGCAGAGU | – | – | 19.2 nM | 129 nM |
| UCCUUGUCCUGAGGAUAUCCGUGGUGACCGAAAGGAGAAGGCAGGACAUGAGGAUCACCCAUGUACCCAGAAAACGUGCAGAGU | – | – | 66.5 nM | 458 nM |
| UCGAAAAUGCAAGGAUAUCAAUUAUAGCAAAAUAAGACAUGAGGAUCACCCAUGUAAAUAUGGAGUGAGAAGGUGCAAUAAUUU | 413 nM | 123 nM | – | – |
| UCGAACGGAAACAAAGUCGAUAGACAUGAGGAUCACCCAUGUAAGGAUAUGCCUACUAAAAGUAGGCAGAAGGUACGCGUUCGA | – | – | 18.9 nM | 28.1 nM |
| UCGAACUUUCAUGAAAUUCGCACAUGAGGAUCACCCAUGUACGAGGAUAUGUACUUAAACGGCUAACAGAAGGCGUACUGGGCA | – | – | 105 nM | 71.8 nM |
| UCGAGGUCAGGAUAUACAUGAGGAUCACCCAUGUUGAGAGAAGGUAGGAAAAGAGUAGGUAGAAGGGACGAGAG | – | – | 33.7 nM | 33.8 nM |
| UCGAGUCAUGAGAAGGGCUGAUGUUACAUGAGGAUCACCCAUGUCAUGGGCAGGAUAUCAUUGACACGGCUGUACCUUUCUUAC | 149 nM | 29.4 nM | – | – |
| UCGCGGGAGCAGAAGGGAUAGGCCUAUUGUCGUGGAGUCUACACUUAACAUGAGGAUCACCCAUGUCAGGAUAUGCCCACGCGA | – | – | 8.8 nM | 10.6 nM |

| Sequence | apparent Kd [1] | apparent Kd [2] | apparent Kd [3] | apparent Kd [4] |
| --- | --- | --- | --- | --- |
| UCGCUGCGAGGAUAUACAUGAGGAUCACCCAUGUACGGGUCCGGGUCUUAGUUGAUUGGUAGAAGGCGCAGUGA | – | – | 106 nM | 212 nM |
| UCGGAGUAAGUGAGGAUAUGUGCGCCUUUAAGCGUACAGAAGGCACAUGAGGAUCACCCAUGUGAGGCCUGCCA | – | – | 18.9 nM | 39 nM |
| UCGGCGCGAGGAUAUGCGGCUCCUGCUUCGGGCCGGAGCGUACAUGAGGAUCACCCAUGUAGAAGGCGCGCCGC | – | – | 12 nM | 13.9 nM |
| UCGGCGCGAGGAUAUGCGGUUCCUGCUUCGGGCCGGAGCGUACAUGAGGAUCACCCAUGUAGAAGGCGCGCCGC | – | – | 14.2 nM | 14.6 nM |
| UCGGCGCGAGGAUAUGCGGUUGCUCCCUAGGGUCGGAGCGUACAUGAGGAUCACCCAUGUAGAAGGCGCGCCGC | – | – | 16.2 nM | 16.3 nM |
| UCGUAUAUACAAGGAUAUCAAUUAUUGCUAAAUUCAACAUGAGGAUCACCCAUGUAACUAUGGAGUGAGAAGGUGUAAUGACUU | 504 nM | 476 nM | – | – |
| UCGUUUUUUGAGGAUAUGCGACGUUUUUUCGUCGUAGAAGGCGAUACAUGAGGAUCACCCAUGUUUAUGGGCAU | – | – | 190 nM | 318 nM |
| UCUACAUAAAUUCAUCAAUACAGAAAGGAUAUGAAAUACAUGAGGAUCACCCAUGUUCAUGGGAAUUAGAAGGUUCAAUUAGCC | – | – | 133 nM | 84.6 nM |
| UCUACGUAAAUUCAUCAAUACAGAAAGGAUAUGAAAUACAUGAGGAUCACCCAUGUGCAUGGGAAUUAGAAGGUUCAAUUAACU | – | – | 202 nM | 104 nM |
| UCUAUGUAGAUUCGUCAAUACAGUAAGGAUAUGAGAUACAUGAGGAUCACCCAUGUGCAUGUGGAUUAGAAGGUACAAUUAACU | – | – | 83.7 nM | 73.9 nM |
| UCUCGACAUGAGGAUCACCCAUGUCAGGAUAUUGUAUUGGAGGUGUUUAACCUUAUGGCAAGAAGGGAUGUGUG | – | – | 24 nM | 27.1 nM |
| UCUCUUGGGCAAGGAUAUCCUGCGCGGUUCCGGUUCGUGUCUGUCACAUGAGGAUCACCCAUGUGGGAGAAGGUGCCUGCGGUU | – | – | 17.7 nM | 25.5 nM |
| UCUGCCGCCGUGAGGAUAUGCCCGCGCGCCCGCGGGCAGAAGGCACAUGAGGAUCACCCAUGUCCCGCGGUUUU | – | – | 16.3 nM | 37.3 nM |
| UCUGGAGGAAAACAGACGAAGUGGCCAGAAGGUGAAUGCCACAUGAGGAUCACCCAUGUUUCGAUCAAGGAUAUGGUUUCUCAC | 185 nM | 72.4 nM | – | – |
| UCUUAAGGAGGAUAUACAUGAGGAUCACCCAUGUAUGACCGCAGGGCGUCCUUGUAUCGUAGAAGGCCUCGGUA | – | – | 33.3 nM | 43.6 nM |
| UCUUAUCUAGGAUAUCCACCUCCUCACAUGAGGAUCACCCAUGUGCAGAACAACGGUCUCGGAGAAGGAGGUAUUG | – | – | 25.9 nM | 25.3 nM |
| UCUUAUUGCAAGGAUAUGCUUUUUAUUUCUUUUGCAGAAGGUGCAACAUGAGGAUCACCCAUGUUUCCGGGUAU | – | – | 24.1 nM | 59.5 nM |
| UCUUGUGUUGAGGAUAUGCGCCGGCUCGCUGGCGCAGAAGGCGGCACAUGAGGAUCACCCAUGUCAGUUCGCGA | – | – | 502 nM | 60.8 nM |
